Assay [1] concerns L1210. In words: Antitumor activity against mouse L1210 cells allografted in BDF1 mouse. Type of assay: functional, cell-based. Summed up:
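Run through the NCI routine preliminary in vivo screen (2LE system). L1210 lymphoid leukemia was carried in BDF1 host mice.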

Assay [2] is described as follows: Cytotoxicity against human NCI-[…] cells assessed as growth inhibition. Type of assay: functional. Summed up: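 Run through the NCI routine preliminary in vitro cell-culture screen (9KB system) on human epidermoid carcinoma of the nasopharynx. ED50 is the concentration giving 50% growth inhibition relative to untreated controls.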
Assay [3] deals with Escherichia coli. Put plainly: Irreversible inhibition of Escherichia coli aspartate transcarbamylase in presence of aspartate.
Assay [4] has as its system Escherichia coli. In words: Inhibition of Escherichia coli aspartate transcarbamylase assessed as interaction between aspartate and carbamyl phosphate at 66 mM relative to control. Summed up: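 E. coli aspartate transcarbamylase (0.1 per ml) catalysed the reaction of 5 mM aspartate with 4 mM carbamyl phosphate. Test agent was present at 66 mM, and phosphate at the same concentration served as a comparison. Enzyme activity was read colorimetrically. Inhibition is expressed as a percentage relative to the uninhibited reaction.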

The subject of assay [5] is Escherichia coli. Put plainly: Irreversible inhibition of Escherichia coli aspartate transcarbamylase in absence of aspartate.

The term inhibition denotes the change of the read-out against control, counted positive when it falls.

Values after ≈ are worked out from the molar mass of the structure shown. Active and inactive are the calls of the source. The calls are words filed in the database; no cut-off is given here.

As for `NC(Cc1ccc(O)cc1)C(=O)CCl` (stereo not drawn), in assay [1], the outcome was inactive. In assay [2], the ED50 amounted to 2.1 µg/mL (≈ 9.83 µM).

Consider `CC(C)CC(N)C(=O)CCl` (stereo not drawn), for which the outcome in assay [1] was inactive. Further, in assay [2], the ED50 was 7.6 µg/mL (≈ 46.4 µM).

In the case of `O=C(CCl)NP(=O)([O-])[O-].[Li+].[Li+]`, the inhibition entry in assay [3] and in assay [5] was “inactive” each time. Also, the outcome in assay [1] was inactive. In addition, the inhibition in assay [4] amounted to 60%. For the same molecule, the ED50 in assay [2] was determined as 2.5 µg/mL.

Regarding `NC(Cc1ccccc1)C(=O)CCl` (stereo not drawn), the outcome in assay [1] was inactive. Further, the ED50 in assay [2] was determined as 4 µg/mL (≈ 20.2 µM).

`NCCCCC(N)C(=O)CCl` (stereo not drawn): the result in assay [1] was inactive. Besides, in assay [2], the ED50 worked out at 2.7 µg/mL (≈ 15.1 µM).

The values are drawn from ChEMBL document CHEMBL3244283, “Synthesis and biological activity of potential antimetabolites” (1977).
